Data as given in ChEMBL document CHEMBL4261629 (Bioorg Med Chem, 2018).
The source made the active and inactive calls. The calls are words filed in the database; no cut-off is given here.

How the values were obtained:
[1] = molecular target: T1, Protein deacetylase HDAC6 (Homo sapiens, UniProt Q9UBN7); assay: Inhibition of recombinant human HDAC6 using fluorogenic HDAC substrate preincubated for 15 mins followed by substrate addition and measured after 30 mins by fluorescence analysis
T1 sequence (Q9UBN7 whole entry): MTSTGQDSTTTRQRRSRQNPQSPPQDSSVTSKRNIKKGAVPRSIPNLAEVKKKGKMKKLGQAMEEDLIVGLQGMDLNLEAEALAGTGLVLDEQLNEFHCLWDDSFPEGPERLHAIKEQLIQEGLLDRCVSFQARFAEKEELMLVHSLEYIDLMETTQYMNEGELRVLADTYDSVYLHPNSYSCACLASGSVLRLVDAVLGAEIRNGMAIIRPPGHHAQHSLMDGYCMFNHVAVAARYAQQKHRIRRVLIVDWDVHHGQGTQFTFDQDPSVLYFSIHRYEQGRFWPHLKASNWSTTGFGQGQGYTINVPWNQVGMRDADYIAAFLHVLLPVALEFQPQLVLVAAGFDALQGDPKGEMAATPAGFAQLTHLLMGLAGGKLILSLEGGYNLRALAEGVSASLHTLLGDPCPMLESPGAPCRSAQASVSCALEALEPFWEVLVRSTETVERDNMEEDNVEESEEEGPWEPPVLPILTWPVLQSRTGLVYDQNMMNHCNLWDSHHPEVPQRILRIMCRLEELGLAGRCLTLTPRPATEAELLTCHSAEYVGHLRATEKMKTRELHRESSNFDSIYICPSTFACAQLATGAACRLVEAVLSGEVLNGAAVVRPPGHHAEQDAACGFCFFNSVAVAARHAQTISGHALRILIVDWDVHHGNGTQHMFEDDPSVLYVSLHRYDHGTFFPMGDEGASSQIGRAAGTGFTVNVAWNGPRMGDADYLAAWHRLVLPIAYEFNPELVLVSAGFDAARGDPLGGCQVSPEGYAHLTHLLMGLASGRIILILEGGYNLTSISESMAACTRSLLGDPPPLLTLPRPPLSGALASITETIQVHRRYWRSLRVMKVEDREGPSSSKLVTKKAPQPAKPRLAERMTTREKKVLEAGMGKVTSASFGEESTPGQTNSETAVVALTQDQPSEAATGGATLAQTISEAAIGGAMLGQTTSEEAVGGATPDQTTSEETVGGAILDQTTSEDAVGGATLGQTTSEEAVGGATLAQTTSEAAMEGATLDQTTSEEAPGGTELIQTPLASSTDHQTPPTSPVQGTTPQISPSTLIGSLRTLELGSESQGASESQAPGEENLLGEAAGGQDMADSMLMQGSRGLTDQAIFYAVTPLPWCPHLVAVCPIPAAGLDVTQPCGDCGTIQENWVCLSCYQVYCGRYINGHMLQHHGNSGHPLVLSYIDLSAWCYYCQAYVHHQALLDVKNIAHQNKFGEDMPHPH

PC-12 [2] = assay: Cytotoxicity against rat PC12 cells at 20 uM in presence of ebselen after 24 hrs by MTT assay; assay type: cell-based; settings: pc-12, 24 h
Method in brief: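 PC12 cells exposed for 24 h to compound at 10 or 20 µM, alone or combined with ebselen. Viability by MTT assay. Mean ± SD of three independent experiments.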

PC-12 [3] = assay: Cytoprotective activity against H2O2-induced damage in rat PC12 cells assessed as decrease in ROS accumulation preincubated for 24 hrs followed by H2O2 challenge measured after 12 hrs by DCFH-DA dye-based fluorescence analysis; assay type: functional, cell-based
Method in brief: (§1)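 Intracellular ROS was detected by DCFH-DA staining, which esterases deacetylate and ROS oxidise to fluorescent dichlorofluorescein. Fluorescence was quantified on a microplate reader.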

PC-12 [4] = assay: Cytoprotective activity against H2O2-induced damage in rat PC12 cells assessed as decrease in ROS accumulation preincubated for 24 hrs followed by H2O2 challenge measured after 12 hrs by DCFH-DA dye-based inverted fluorescence microscopic analysis; assay type: functional, cell-based
Method in brief: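 PC12 cells were pretreated with compound (5 or 10 µM), then challenged with H2O2 and stained with DCFH-DA to show ROS. Fluorescence images were taken by inverted fluorescence microscopy.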

PC-12 [5] = assay: Antioxidant activity against H2O2-induced oxidative stress in rat PC12 cells assessed as decrease in ROS accumulation at 5 uM preincubated for 24 hrs followed by H2O2 challenge and measured after 12 hrs coincubated with ebselen by DCFH-DA dye-based fluorescence analysis; assay type: functional, cell-based
Method in brief: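 PC12 cells pretreated with compound (5 or 10 µM) alone or together with ebselen, then challenged with H2O2. Intracellular ROS detected by DCFH-DA staining, which is deacetylated in cells and oxidised by ROS to fluorescent dichlorofluorescein. Imaged by inverted fluorescence microscopy and quantified on a fluorescence microplate reader.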

PC-12 [6] = assay: Cytotoxicity against rat PC12 cells at 20 uM after 24 hrs by MTT assay; assay type: cell-based; settings: pc-12, 24 h
PC-12 [7] = assay: Antioxidant activity against H2O2-induced oxidative stress in rat PC12 cells assessed as decrease in ROS accumulation preincubated for 24 hrs followed by H2O2 challenge and measured after 12 hrs coincubated with tubastatin A by DCFH-DA dye-based fluorescence analysis; assay type: functional, cell-based; method in brief: as §1
PC-12 [8] = assay: Neuroprotective activity against 6-OHDA-induced toxicity in rat PC12 cells assessed as increase in cell viability at 5 to 10 uM pretreated for 24 hrs followed by 6-OHDA challenge and measured after 12 hrs coincubated with ebselen by MTT assay; assay type: functional, cell-based
Method in brief: (§2)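 PC12 cells seeded at 1 × 10⁴ cells/well and grown 1 d, then pretreated 24 h with compound, alone or with ebselen. Medium replaced with fresh medium containing the insult (H2O2 400 µM or 6-OHDA 200 µM), incubated 12 h. Viability by MTT assay, relative to control. Mean ± SD of three independent experiments.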

PC-12 [9] = assay: Neuroprotective activity against H2O2-induced toxicity in rat PC12 cells assessed as cell viability at 5 to 10 uM pretreated for 24 hrs followed by H2O2 challenge and measured after 12 hrs coincubated with ebselen by MTT assay relative to control; assay type: functional; method in brief: as §2
PC-12 [10] = assay: Neuroprotective activity against 6-OHDA-induced toxicity in rat PC12 cells assessed as increase in cell viability at 5 uM pretreated for 24 hrs followed by 6-OHDA challenge and measured after 12 hrs by MTT assay; assay type: functional, cell-based
Method in brief: (§3)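 Medium was replaced with fresh medium containing H2O2 (400 μM) or 6-OHDA (200 μM), and incubation continued 12 h. Viability was read by MTT assay. Mean ± SD, three independent experiments.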

PC-12 [11] = assay: Neuroprotective activity against H2O2-induced toxicity in rat PC12 cells assessed as cell viability at 10 uM pretreated for 24 hrs followed by H2O2 challenge and measured after 12 hrs by MTT assay relative to control; assay type: functional, cell-based; method in brief: as §3
PC-12 [12] = assay: Neuroprotective activity against 6-OHDA-induced toxicity in rat PC12 cells assessed as increase in cell viability at 10 uM pretreated for 24 hrs followed by 6-OHDA challenge and measured after 12 hrs by MTT assay; assay type: functional, cell-based; method in brief: as §3
PC-12 [13] = assay: Antioxidant activity against H2O2-induced oxidative stress in rat PC12 cells assessed as decrease in ROS accumulation at 5 uM preincubated for 24 hrs followed by H2O2 challenge and measured after 12 hrs by DCFH-DA dye-based fluorescence analysis; assay type: functional, cell-based; method in brief: as §1
[14] = Antioxidant activity assessed as tert-butyl hydroperoxide radical scavenging at 10 uM measured within 180 mins; assay type: functional
Method in brief: (§4)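 Kinetic peroxide scavenging by GSH at 25 °C in 100 mM phosphate buffer, pH 7.5. Final conditions: EDTA 1 mM, GSH 0.25 mM, NADPH 0.50 mM, glutathione reductase 1.3 unit·mL-1, peroxide 0.20 mM (H2O2, t-BuOOH or Cum-OOH), catalyst 10 μM. Scavenging was followed over time, and maximal scavenging was derived. Mean ± SE, three independent experiments.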

[15] = Antioxidant activity assessed as H2O2 radical scavenging at 10 uM measured within 180 mins; assay type: functional; method in brief: as §4
[16] = Antioxidant activity assessed as cumene hydroperoxide radical scavenging at 10 uM measured within 180 mins; assay type: functional; method in brief: as §4
[17] = Antioxidant activity assessed as tert-butyl hydroperoxide radical scavenging at 10 uM up to 200 mins; assay type: functional; method in brief: as §4
PC-12 [18] = assay: Neuroprotective activity against H2O2-induced toxicity in rat PC12 cells assessed as cell viability at 5 uM pretreated for 24 hrs followed by H2O2 challenge and measured after 12 hrs by MTT assay relative to control; assay type: functional; settings: read-out: Activity; method in brief: as §3
[19] = Antioxidant activity assessed as cumene hydroperoxide radical scavenging at 10 uM up to 200 mins; assay type: functional; method in brief: as §4
Histone deacetylase 3 = Histone deacetylase 3 (Homo sapiens, UniProt O15379); assay: Inhibition of recombinant human HDAC3 using fluorogenic HDAC substrate after 30 mins by fluorescence analysis
[20] = Antioxidant activity assessed as H2O2 radical scavenging at 10 uM up to 200 mins; assay type: functional; method in brief: as §4
[21] = molecular target: T2, Histone deacetylase 6 (Rattus norvegicus) (UniProt Q99P97); assay: Inhibition of HDAC6 in rat PC12 cells assessed as increase in acetylated alpha-tubulin expression after 24 hrs by Western blot analysis; assay type: cell-based
T2 sequence (whole entry): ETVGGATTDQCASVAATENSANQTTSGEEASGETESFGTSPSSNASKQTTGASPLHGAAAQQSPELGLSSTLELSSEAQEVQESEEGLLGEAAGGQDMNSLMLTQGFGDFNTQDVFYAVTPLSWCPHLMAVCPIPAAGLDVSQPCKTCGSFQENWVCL
Method in brief: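 Cellular HDAC6 inhibition: PC12 cells were incubated with compound at 0.01, 0.1, 1 and 10 μM. Acetylated α-tubulin and total α-tubulin were detected by Western blot, and their ratio was assessed.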

Chain of Histone deacetylase 3 (O15379 whole entry): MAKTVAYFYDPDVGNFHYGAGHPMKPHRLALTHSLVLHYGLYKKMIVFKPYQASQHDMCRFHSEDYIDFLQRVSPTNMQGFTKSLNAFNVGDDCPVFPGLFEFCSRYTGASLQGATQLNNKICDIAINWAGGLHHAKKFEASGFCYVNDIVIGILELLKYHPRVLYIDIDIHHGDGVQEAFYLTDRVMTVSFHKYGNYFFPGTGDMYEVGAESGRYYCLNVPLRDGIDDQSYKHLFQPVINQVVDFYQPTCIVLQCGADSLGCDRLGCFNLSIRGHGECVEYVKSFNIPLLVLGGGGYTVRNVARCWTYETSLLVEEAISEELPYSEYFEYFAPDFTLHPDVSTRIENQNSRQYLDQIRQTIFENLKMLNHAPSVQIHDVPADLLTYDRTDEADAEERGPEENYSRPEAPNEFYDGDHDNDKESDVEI

O=C(CCCCn1[se]c2ccccc2c1=O)NO
IC50 [1]: 356 nM

O=C(NO)c1ccc(Cn2[se]c3ccc(C(F)(F)F)cc3c2=O)cc1
IC50 [1]: 584 nM

CC(c1ccc(C(=O)NO)cc1)n1[se]c2ccccc2c1=O (racemic)
IC50 [1]: 863 nM

CN1CCc2c(c3ccccc3n2Cc2ccc(C(=O)NO)cc2)C1 [TUBASTATIN A]
Activity (PC-12 [2]): Non-Toxic
Activity (PC-12 [3]): Active
Activity (PC-12 [4]): Active
Activity (PC-12 [5]): Active
Activity (PC-12 [6]): Non-Toxic
Activity (PC-12 [7]): Dose-dependent effect
Activity (PC-12 [8]): Active
Activity (PC-12 [9]): 90%
Activity (PC-12 [10]): Active
Activity (PC-12 [11]): Active
Activity (PC-12 [12]): Active
Activity (PC-12 [13]): Active

O=C(NO)c1ccc(Cn2[se]c3ccc(O)cc3c2=O)cc1
IC50 [1]: 188 nM
Activity (PC-12 [6]): Non-Toxic
Activity [14]: Active
Activity (PC-12 [10]): Active
Activity [15]: Active
Activity (PC-12 [11]): Active
Activity (PC-12 [12]): Active
Activity [16]: Active

O=C(NO)c1ccc(Cn2[se]c3ccccc3c2=O)cc1
IC50 [1]: 37 nM
Activity [17]: 78%
Activity (PC-12 [3]): Active
Activity (PC-12 [4]): Active
viability at 5 µM (PC-12 [18]): 90%
Activity [19]: 37%
Activity (PC-12 [6]): Non-Toxic
IC50 (Histone deacetylase 3): 1300 nM
Activity [20]: 62%
Activity (PC-12 [7]): Dose-dependent effect
Activity (PC-12 [10]): Active
inhibition [21]: Dose-dependent effect
Activity (PC-12 [12]): Active
Activity (PC-12 [13]): Active

O=C(NO)c1ccc(-n2[se]c3ccccc3c2=O)cc1
IC50 [1]: 1970 nM

O=C(CCCOc1ccc(-n2[se]c3ccccc3c2=O)cc1)NO
IC50 [1]: 903 nM

O=C(NO)c1cnc(N2CCC(Cn3[se]c4ccccc4c3=O)CC2)nc1
IC50 [1]: 444 nM
